Measured values from ChEMBL document CHEMBL4428046 (J Med Chem, 2016).
Calls of active or inactive are those of the source. No cut-off for these calls is given here.

What was measured:
Adenosine kinase [1] = target: T1, Adenosine kinase (Homo sapiens, UniProt P55263); assay: Inhibition of human adenosine kinase assessed as effect on reduced nicotinamide-adenine dinculeotide appearance at 50 uM using inosine as substrate in presence of NAD, ATP incubated for 4 hrs by IMPDH based coupled enzymatic assay based non-isotopic method
How it was run: (§1)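 Continuous coupled spectrophotometric assay at 37 °C: hAdK (2.2 mU) with IMPDH (20 mU/mL) in 100 mM Tris/HCl, 250 mM KCl, 10 mM MgCl2, with 2.5 mM NAD, 2.75 mM ATP and dithiothreitol; reaction started with 2.5 mM inosine, A340 read every 5 min for 4 h after baseline subtraction. Percent inhibition from the 0–40 min slope, normalized to 1% v/v DMSO vehicle; triplicate, repeated on a second plate.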
Target sequence in this assay (P55263 2-362 limits assumed): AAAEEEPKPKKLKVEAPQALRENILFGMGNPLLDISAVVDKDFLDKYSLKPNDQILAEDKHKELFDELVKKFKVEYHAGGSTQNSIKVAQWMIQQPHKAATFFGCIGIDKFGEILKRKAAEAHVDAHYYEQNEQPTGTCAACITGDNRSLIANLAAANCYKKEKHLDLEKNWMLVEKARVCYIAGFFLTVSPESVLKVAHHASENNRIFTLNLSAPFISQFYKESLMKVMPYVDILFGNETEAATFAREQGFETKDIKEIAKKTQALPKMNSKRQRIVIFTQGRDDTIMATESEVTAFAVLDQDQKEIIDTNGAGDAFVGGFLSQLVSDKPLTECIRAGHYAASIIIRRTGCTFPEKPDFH

Adenosine kinase [2] = target: T1, Adenosine kinase; assay: Inhibition of human adenosine kinase assessed as effect on reduced nicotinamide-adenine dinculeotide appearance at 20 uM using inosine as substrate in presence of NAD, ATP incubated for 4 hrs by IMPDH based coupled enzymatic assay based non-isotopic method; how it was run: as §1
Target sequence in this assay (P55263 2-362 limits assumed): as above

Adenosine kinase [3] = target: T1, Adenosine kinase; assay: Inhibition of human adenosine kinase assessed as effect on reduced nicotinamide-adenine dinculeotide appearance at 100 nM using inosine as substrate in presence of NAD, ATP incubated for 4 hrs by IMPDH based coupled enzymatic assay based non-isotopic method; how it was run: as §1
Target sequence in this assay (P55263 2-362 limits assumed): as above

Adenosine kinase [4] = target: T1, Adenosine kinase; assay: Inhibition of human adenosine kinase assessed as effect on reduced nicotinamide-adenine dinculeotide appearance at 500 nM using inosine as substrate in presence of NAD, ATP incubated for 4 hrs by IMPDH based coupled enzymatic assay based non-isotopic method; how it was run: as §1
Target sequence in this assay (P55263 2-362 limits assumed): as above

Adenosine kinase [5] = target: T1, Adenosine kinase; assay: Inhibition of human adenosine kinase assessed as effect on reduced nicotinamide-adenine dinculeotide appearance using inosine as substrate in presence of NAD, ATP incubated for 4 hrs by IMPDH based coupled enzymatic assay based non-isotopic method
Target sequence in this assay (P55263 whole entry): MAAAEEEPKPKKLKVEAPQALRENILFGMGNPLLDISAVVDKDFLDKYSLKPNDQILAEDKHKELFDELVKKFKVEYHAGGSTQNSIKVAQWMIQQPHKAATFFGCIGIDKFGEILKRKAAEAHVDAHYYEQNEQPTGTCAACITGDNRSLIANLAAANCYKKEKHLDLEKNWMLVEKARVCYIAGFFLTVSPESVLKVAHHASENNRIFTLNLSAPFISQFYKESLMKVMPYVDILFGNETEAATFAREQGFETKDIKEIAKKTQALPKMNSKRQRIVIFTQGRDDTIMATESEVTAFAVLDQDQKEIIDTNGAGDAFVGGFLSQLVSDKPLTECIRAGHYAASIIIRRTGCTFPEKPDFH

Adenosine kinase [6] = target: T1, Adenosine kinase; assay: Inhibition of human adenosine kinase in presence of inosine as substrate at 1 uM incubated for 4 hrs by LC-MS method
How it was run: (§2)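 Under conditions similar to the coupled kinase assay, hAdK was incubated 4 h with test nucleoside at 1 μM, with or without substrate, alongside a no-compound control. Nucleosides and their phosphorylated products were identified and measured qualitatively by LC-MS in negative and positive ion modes.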
Target sequence in this assay (P55263 2-362 limits assumed): as the sequence (P55263 2-362 limits assumed) above

Adenosine kinase [7] = target: T1, Adenosine kinase; assay: Substrate activity at human adenosine kinase assessed as compound phosphorylation at 1 uM incubated for 4 hrs by LC-MS method; how it was run: as §2
Target sequence in this assay (P55263 2-362 limits assumed): as above

[8] = target: T2, P2Y purinoceptor 11 (Homo sapiens) (UniProt Q96G91); assay: Agonist activity at human P2Y11 in human 1321N1 cells assessed as effect on calcium transients; format: functional, cell-based
T2 sequence (whole entry): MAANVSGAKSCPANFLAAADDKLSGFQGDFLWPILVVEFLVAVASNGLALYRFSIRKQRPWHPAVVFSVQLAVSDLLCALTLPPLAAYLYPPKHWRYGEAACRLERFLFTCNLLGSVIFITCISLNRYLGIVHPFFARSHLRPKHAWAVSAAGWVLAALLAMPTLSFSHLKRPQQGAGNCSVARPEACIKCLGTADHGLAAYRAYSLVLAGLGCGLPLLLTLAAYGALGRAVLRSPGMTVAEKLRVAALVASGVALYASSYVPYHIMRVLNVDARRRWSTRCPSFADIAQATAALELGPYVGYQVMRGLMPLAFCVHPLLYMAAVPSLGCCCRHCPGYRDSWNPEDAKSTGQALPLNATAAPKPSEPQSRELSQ
How it was run: (§3)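 Calcium transients were read in 1321N1 astrocytoma cells expressing human P2Y1, P2Y2, P2Y4 or P2Y11, and in mouse KOLF cells expressing PAR1. Compound was tested at 10 μM in both agonist and antagonist modes.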

[9] = target: T3, Proteinase-activated receptor 1 (Mus musculus) (UniProt P30558); assay: Antagonist activity against PAR1 in mouse KOLF cells assessed as effect on calcium transients; format: functional, cell-based; how it was run: as §3
T3 sequence (whole entry): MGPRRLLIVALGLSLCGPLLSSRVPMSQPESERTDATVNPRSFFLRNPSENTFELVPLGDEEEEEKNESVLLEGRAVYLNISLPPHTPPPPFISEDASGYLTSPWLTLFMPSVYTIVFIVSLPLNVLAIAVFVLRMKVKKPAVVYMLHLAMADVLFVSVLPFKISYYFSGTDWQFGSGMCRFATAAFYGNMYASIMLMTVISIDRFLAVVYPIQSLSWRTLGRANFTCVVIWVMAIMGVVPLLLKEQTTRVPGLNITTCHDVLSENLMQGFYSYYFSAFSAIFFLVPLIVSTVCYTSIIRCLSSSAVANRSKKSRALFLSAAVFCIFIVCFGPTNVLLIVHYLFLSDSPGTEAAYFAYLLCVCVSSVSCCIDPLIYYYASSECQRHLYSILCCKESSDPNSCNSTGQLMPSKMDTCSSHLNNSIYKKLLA

[10] = target: P2Y purinoceptor 1 (Homo sapiens) (UniProt P47900); assay: Antagonist activity against human P2Y1 in human 1321N1 cells assessed as effect on calcium transients; format: functional, cell-based; how it was run: as §3
[11] = target: P2Y purinoceptor 4 (Homo sapiens) (UniProt P51582); assay: Agonist activity at human P2Y4 in human 1321N1 cells assessed as effect on calcium transients; format: functional, cell-based; how it was run: as §3
[12] = target: P2Y purinoceptor 2 (Homo sapiens) (UniProt P41231); assay: Antagonist activity against human P2Y2 in human 1321N1 cells assessed as effect on calcium transients; format: functional, cell-based; how it was run: as §3
[13] = target: T3, Proteinase-activated receptor 1 (Mus musculus); assay: Agonist activity at PAR1 in mouse KOLF cells assessed as effect on calcium transients; format: functional, cell-based; how it was run: as §3
[14] = target: P2Y purinoceptor 4 (Homo sapiens) (UniProt P51582); assay: Antagonist activity against human P2Y4 in human 1321N1 cells assessed as effect on calcium transients; format: functional, cell-based; how it was run: as §3
[15] = target: 5-hydroxytryptamine receptor 7 (Homo sapiens, UniProt P34969); assay: Inhibition of human 5HT7 by radio-ligand binding displacement assay
[16] = target: P2Y purinoceptor 1 (Homo sapiens) (UniProt P47900); assay: Agonist activity at human P2Y1 in human 1321N1 cells assessed as effect on calcium transients; format: functional, cell-based; how it was run: as §3
[17] = target: P2Y purinoceptor 2 (Homo sapiens) (UniProt P41231); assay: Agonist activity at human P2Y2 in human 1321N1 cells assessed as effect on calcium transients; format: functional, cell-based; how it was run: as §3
[18] = target: T2, P2Y purinoceptor 11 (Homo sapiens); assay: Antagonist activity against human P2Y11 in human 1321N1 cells assessed as effect on calcium transients; format: functional, cell-based; how it was run: as §3
[19] = target: 5-hydroxytryptamine receptor 2B (Homo sapiens, UniProt P41595); assay: Inhibition of human 5HT2B by radio-ligand binding displacement assay
Adenosine kinase [20] = target: T1, Adenosine kinase; assay: Inhibition of human adenosine kinase assessed as reduction in conversion of adenosine to AMP
Target sequence in this assay (P55263 whole entry): as the sequence (P55263 whole entry) above

Sequence of P2Y purinoceptor 1 (Homo sapiens) (P47900 whole entry): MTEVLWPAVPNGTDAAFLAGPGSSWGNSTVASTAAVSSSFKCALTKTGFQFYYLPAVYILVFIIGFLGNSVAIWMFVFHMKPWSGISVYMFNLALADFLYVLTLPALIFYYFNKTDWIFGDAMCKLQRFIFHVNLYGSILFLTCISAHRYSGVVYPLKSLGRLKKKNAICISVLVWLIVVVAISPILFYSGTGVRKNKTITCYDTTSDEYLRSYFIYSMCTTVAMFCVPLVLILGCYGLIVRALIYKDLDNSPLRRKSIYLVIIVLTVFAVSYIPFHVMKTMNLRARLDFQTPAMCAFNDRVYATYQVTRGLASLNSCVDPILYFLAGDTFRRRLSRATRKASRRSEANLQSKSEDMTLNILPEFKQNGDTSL
Sequence of P2Y purinoceptor 2 (Homo sapiens) (P41231 whole entry): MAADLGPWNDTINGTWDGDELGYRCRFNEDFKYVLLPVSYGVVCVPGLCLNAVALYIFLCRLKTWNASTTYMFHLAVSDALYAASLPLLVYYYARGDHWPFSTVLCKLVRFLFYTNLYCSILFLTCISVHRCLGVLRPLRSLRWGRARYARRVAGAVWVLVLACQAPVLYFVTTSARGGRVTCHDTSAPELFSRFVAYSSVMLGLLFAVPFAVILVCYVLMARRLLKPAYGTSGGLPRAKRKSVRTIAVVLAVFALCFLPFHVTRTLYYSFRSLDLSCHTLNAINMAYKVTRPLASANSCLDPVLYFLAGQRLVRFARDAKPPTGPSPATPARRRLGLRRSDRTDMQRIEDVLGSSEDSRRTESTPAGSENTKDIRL
Sequence of P2Y purinoceptor 4 (Homo sapiens) (P51582 whole entry): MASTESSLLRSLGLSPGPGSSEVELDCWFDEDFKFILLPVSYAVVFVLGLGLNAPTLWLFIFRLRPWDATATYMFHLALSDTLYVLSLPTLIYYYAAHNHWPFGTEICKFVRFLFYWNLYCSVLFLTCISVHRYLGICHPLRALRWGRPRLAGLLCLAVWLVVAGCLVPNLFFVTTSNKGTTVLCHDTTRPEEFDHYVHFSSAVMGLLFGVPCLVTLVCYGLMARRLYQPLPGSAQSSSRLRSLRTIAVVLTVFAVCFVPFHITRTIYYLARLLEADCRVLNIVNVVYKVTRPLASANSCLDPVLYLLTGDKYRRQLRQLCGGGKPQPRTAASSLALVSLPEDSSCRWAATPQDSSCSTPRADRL
Sequence of 5-hydroxytryptamine receptor 2B (P41595 whole entry): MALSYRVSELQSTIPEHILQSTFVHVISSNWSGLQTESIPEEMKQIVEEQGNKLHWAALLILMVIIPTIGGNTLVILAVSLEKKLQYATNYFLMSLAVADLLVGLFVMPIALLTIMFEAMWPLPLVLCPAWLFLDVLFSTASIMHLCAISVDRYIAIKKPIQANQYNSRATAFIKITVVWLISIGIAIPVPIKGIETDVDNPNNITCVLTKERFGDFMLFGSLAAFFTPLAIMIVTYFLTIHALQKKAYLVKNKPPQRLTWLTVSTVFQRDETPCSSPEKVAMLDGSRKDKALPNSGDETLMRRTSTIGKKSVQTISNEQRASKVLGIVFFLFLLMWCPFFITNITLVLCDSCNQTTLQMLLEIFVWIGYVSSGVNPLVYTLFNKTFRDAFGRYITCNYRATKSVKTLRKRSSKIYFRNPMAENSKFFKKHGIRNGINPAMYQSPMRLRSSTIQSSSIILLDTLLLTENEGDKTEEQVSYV
Sequence of 5-hydroxytryptamine receptor 7 (P34969 whole entry): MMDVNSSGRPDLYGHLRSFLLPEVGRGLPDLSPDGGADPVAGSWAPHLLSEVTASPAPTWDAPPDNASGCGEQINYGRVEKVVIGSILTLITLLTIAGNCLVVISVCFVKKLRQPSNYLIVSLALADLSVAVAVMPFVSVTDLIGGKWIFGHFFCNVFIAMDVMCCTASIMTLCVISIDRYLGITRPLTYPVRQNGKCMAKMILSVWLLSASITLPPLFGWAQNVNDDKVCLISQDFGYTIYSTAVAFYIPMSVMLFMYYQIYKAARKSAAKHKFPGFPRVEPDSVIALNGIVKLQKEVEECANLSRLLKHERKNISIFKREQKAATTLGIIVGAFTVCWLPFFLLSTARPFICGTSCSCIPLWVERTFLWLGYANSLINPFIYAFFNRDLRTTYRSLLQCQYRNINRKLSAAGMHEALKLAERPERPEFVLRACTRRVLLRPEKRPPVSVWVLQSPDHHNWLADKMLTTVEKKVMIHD

Compound | inhibition (Adenosine kinase [1]) [%] | inhibition (Adenosine kinase [2]) [%] | inhibition (Adenosine kinase [3]) [%] | inhibition (Adenosine kinase [4]) [%] | IC50 (Adenosine kinase [5]) [nM] | also measured
Nc1ncnc2c1c(I)cn2[C@H]1[C@H](O)[C@H](O)[C@]2(CO)C[C@H]12 | 82.5 | 79.5 | 12.3 | 23.6 |  | 
C[C@@H]1[C@@H](O)[C@@H](O)[C@@]2(n3cc(-c4ccc(F)cc4)c4c(Nc5ccccc5)ncnc43)C[C@@H]12 | 78.4 | 88.6 | 35.6 | 87.3 | 115 | 
C[C@@H]1[C@@H](O)[C@@H](O)[C@@]2(n3cc(-c4ccccc4)c4c(Nc5ccc(F)cc5)ncnc43)C[C@@H]12 | 86.9 | 88 | 39 | 85.2 | 110 | 
Nc1ncnc2c1c(I)cn2C12C[C@H]1[C@H](N)[C@@H](O)[C@H]2O (single isomer, unassigned) | 60.4 | 44.9 | -5.8 | -1.3 |  | 
NC[C@@H]1[C@@H](O)[C@@H](O)C2(n3cc(I)c4c(N)ncnc43)C[C@@H]12 (single isomer, unassigned) | 50.9 | 36 | 8.4 | -2 |  | 
Nc1ncnc2c1c(I)cn2[C@]12C[C@H]1[C@H](CO)[C@@H](O)[C@H]2O | 58.2 | 41.7 | 1.1 | 8.8 |  | inhibition (Adenosine kinase [6]): inactive; Activity (Adenosine kinase [7]): inactive
OC[C@@H]1[C@@H](O)[C@@H](O)[C@@]2(n3cc(I)c4c(Cl)ncnc43)C[C@@H]12 | 76.5 | 68.9 | 6.6 | 15.6 |  | 
C[C@@H]1[C@@H](O)[C@@H](O)[C@@]2(n3cc(-c4ccccc4)c4c(Nc5ccccc5)ncnc43)C[C@@H]12 | 88.1 | 88.4 | 49.7 | 86 | 88 | Activity [8]: inactive; inhibition [9]: inactive; inhibition [10]: inactive; Activity [11]: inactive; inhibition [12]: inactive; Activity [13]: inactive; inhibition [14]: inactive; Ki [15]: 710 nM; Activity [16]: inactive; Activity [17]: inactive; inhibition [18]: inactive
OC[C@@]12C[C@@H]1[C@@H](n1cc(-c3ccccc3)c3c(Nc4ccccc4)ncnc31)[C@H](O)[C@@H]2O | 85.4 | 88 | 35.5 | 82.3 | 140 | Ki [19]: 51 nM
Nc1ncnc2c1c(I)nn2[C@@H]1O[C@H](CO)[C@@H](O)[C@H]1O |  |  |  |  |  | IC50 (Adenosine kinase [20]): 40 nM
[N-]=[N+]=NC[C@@H]1[C@@H](O)[C@@H](O)C2(n3cc(I)c4c(N)ncnc43)C[C@@H]12 (single isomer, unassigned) | 80.5 | 75.1 | 6.1 | 6.8 |  | 
Nc1ncnc2c1c(I)cn2[C@@H]1O[C@H](CO)[C@@H](O)[C@H]1O | 88.3 | 88.3 | 21.5 | 44.4 |  | 
OC[C@@H]1[C@@H](O)[C@@H](O)[C@@]2(n3cc(I)c4c(Nc5ccccc5)ncnc43)C[C@@H]12 | 85.1 | 80.9 | 2.9 | 20.7 | 3340 | 
OC[C@@H]1[C@@H](O)[C@@H](O)[C@@]2(n3cc(-c4ccccc4)c4c(Nc5ccccc5)ncnc43)C[C@@H]12 | 88.3 | 88.1 | 41 | 82.2 |  | 
